Measurements published in ChEMBL document CHEMBL1152649, “Synthesis, cytotoxicity and human telomerase inhibition activities of a series of 1,2-heteroannelated anthraquinones and anthra[1,2-d]imidazole-6,11-dione homologues” (2009).
Activity calls are given as the source filed them. The rule behind the calls is not given here.

Tests used:
[1] = Cytotoxicity against human H1299 cells at 10 uM after 48 hrs by MTT assay; type: functional; details: NCI-H1299, 48 h
Outline: (§1)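 H1299 non-small cell lung cancer cells were grown in RPMI 1640 with 10% FBS, penicillin and streptomycin at 37 °C under 5% CO2. About 2 × 10³ cells per well were seeded and left 24 h. Compounds were dissolved fresh in DMSO, diluted into complete medium and applied for 48 h. MTT was then added for 4 h at 37 °C, followed by lysis buffer (20% SDS, 50% DMF) for 16 h, and absorbance was read at 550 nm.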

HCT-116 = experiment: Antiproliferative activity against human HCT116 cells assessed as cell growth at 10 uM; type: functional; details: read-out: Activity
Outline: (§2)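 NCI 60 cell line panel, single-dose screen (10^-5 M) run by the developmental therapeutics program protocol. Results are given as growth percent of treated cells relative to untreated control cells for each line.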

DU-145 = experiment: Antiproliferative activity against human DU145 cells assessed as cell growth at 10 uM; type: functional; details: read-out: Activity; outline: as §2
[2] = Antiproliferative activity against human Hs 578T cells assessed as cell growth at 10 uM; type: functional; details: read-out: Activity; outline: as §2
SF-295 = experiment: Antiproliferative activity against human SF295 cells assessed as cell growth at 10 uM; type: functional; details: read-out: Activity; outline: as §2
ACHN = experiment: Antiproliferative activity against human ACHN cells assessed as cell growth at 10 uM; type: functional; details: read-out: Activity; outline: as §2
OVCAR-5 = experiment: Antiproliferative activity against human OVCAR5 cells assessed as cell growth at 10 uM; type: functional; details: read-out: Activity; outline: as §2
MCF7 = experiment: Antiproliferative activity against human MCF7 cells assessed as cell growth at 10 uM; type: functional; details: read-out: Activity; outline: as §2
UACC-62 = experiment: Antiproliferative activity against human UACC62 cells assessed as cell growth at 10 uM; type: functional; details: read-out: Activity
Outline: (§3)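 NCI 60 cell line panel, single dose (10^-5 M), run per the Developmental Therapeutics Program protocol (one dose mean graph). Each result is the growth percentage of treated cells relative to untreated control cells.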

[3] = biological target: Telomerase reverse transcriptase (Homo sapiens) (UniProt O14746); experiment: Inhibition of TERT in human H1299 cells assessed as residual transcriptional activity at 10 uM after 24 hrs by SEAP reporter gene assay; values are per cent of control
U-251 = experiment: Antiproliferative activity against human U251 cells assessed as cell growth at 10 uM; type: functional; details: read-out: Activity; outline: as §3
[4] = Antiproliferative activity against human RPMI8266 cells assessed as cell growth at 10 uM; type: functional; details: read-out: Activity; outline: as §2
EKVX = experiment: Antiproliferative activity against human EKVX cells assessed as cell growth at 10 uM; type: functional; details: read-out: Activity; outline: as §2
UO-31 = experiment: Antiproliferative activity against human UO31 cells assessed as cell growth at 10 uM; type: functional; details: read-out: Activity; outline: as §3
MDA-MB-231 = experiment: Antiproliferative activity against human MDA-MB-231 cells assessed as cell growth at 10 uM; type: functional; details: read-out: Activity; outline: as §2
A549 = experiment: Antiproliferative activity against human A549 cells assessed as cell growth at 10 uM; type: functional; details: read-out: Activity; outline: as §2
SNB-75 = experiment: Antiproliferative activity against human SNB75 cells assessed as cell growth at 10 uM; type: functional; details: read-out: Activity; outline: as §3
OVCAR-3 = experiment: Antiproliferative activity against human OVCAR-3 cells assessed as cell growth at 10 uM; type: functional; details: read-out: Activity; outline: as §2
SF-268 = experiment: Antiproliferative activity against human SF268 cells assessed as cell growth at 10 uM; type: functional; details: read-out: Activity; outline: as §2
NCI/ADR-RES = experiment: Antiproliferative activity against human NCI/ADR-RES cells assessed as cell growth at 10 uM; type: functional; details: read-out: Activity; outline: as §2
CCRF-CEM = experiment: Antiproliferative activity against human CCRF-CEM cells assessed as cell growth at 10 uM; type: functional; details: read-out: Activity; outline: as §2
SK-OV-3 = experiment: Antiproliferative activity against human SKOV3 cells assessed as cell growth at 10 uM; type: functional; details: read-out: Activity; outline: as §2
SK-MEL-28 = experiment: Antiproliferative activity against human SK-MEL-28 cells assessed as cell growth at 10 uM; type: functional; details: read-out: Activity; outline: as §2
NCI-H460 = experiment: Antiproliferative activity against human NCI-H460 cells assessed as cell growth at 10 uM; type: functional; details: read-out: Activity; outline: as §2
NCI-H23 = experiment: Antiproliferative activity against human NCI-H23 cells assessed as cell growth at 10 uM; type: functional; details: read-out: Activity; outline: as §2
KM12 = experiment: Antiproliferative activity against human KM12 cells assessed as cell growth at 10 uM; type: functional; details: read-out: Activity; outline: as §2
CAKI-1 = experiment: Antiproliferative activity against human Caki1 cells assessed as cell growth at 10 uM; type: functional; details: read-out: Activity; outline: as §2
MOLT-4 = experiment: Antiproliferative activity against human MOLT4 cells assessed as cell growth at 10 uM; type: functional; details: read-out: Activity; outline: as §2
OVCAR-8 = experiment: Antiproliferative activity against human OVCAR8 cells assessed as cell growth at 10 uM; type: functional; details: read-out: Activity; outline: as §2
M14 = experiment: Antiproliferative activity against human M14 cells assessed as cell growth at 10 uM; type: functional; details: read-out: Activity; outline: as §2
HT-29 = experiment: Antiproliferative activity against human HT-29 cells assessed as cell growth at 10 uM; type: functional; details: read-out: Activity; outline: as §2
[5] = biological target: Telomerase reverse transcriptase (Homo sapiens) (UniProt O14746); experiment: Inhibition of TERT in human H1299 cells assessed as residual transcriptional activity at 1 uM after 24 hrs by SEAP reporter gene assay; values are per cent of control
[6] = biological target: Telomerase reverse transcriptase (Homo sapiens) (UniProt O14746); experiment: Inhibition of telomerase in human H1299 cells up to 100 uM by TRAP assay; type: cell-based
Outline: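 PCR-based telomeric repeat amplification protocol (TRAP). The telomerase source was total lysate of H1299 lung cancer cells, with protein measured against BSA standards. Controls were extract without inhibitor and RNase A-treated extract.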

NCI-H322M = experiment: Antiproliferative activity against human NCI-H322M cells assessed as cell growth at 10 uM; type: functional; details: read-out: Activity; outline: as §2
HCC 2998 = experiment: Antiproliferative activity against human HCC2998 cells assessed as cell growth at 10 uM; type: functional; details: read-out: Activity; outline: as §2
[7] = Cytotoxicity against human H1299 cells at 100 uM after 48 hrs by MTT assay; type: functional; details: NCI-H1299, 48 h; outline: as §1
786-0 = experiment: Antiproliferative activity against human 786-0 cells assessed as cell growth at 10 uM; type: functional; details: read-out: Activity; outline: as §2
SK-MEL-5 = experiment: Antiproliferative activity against human SK-MEL-5 cells assessed as cell growth at 10 uM; type: functional; details: read-out: Activity; outline: as §2
T47D = experiment: Antiproliferative activity against human T47D cells assessed as cell growth at 10 uM; type: functional; details: read-out: Activity; outline: as §3
OVCAR-4 = experiment: Antiproliferative activity against human OVCAR4 cells assessed as cell growth at 10 uM; type: functional; details: read-out: Activity; outline: as §2
COLO 205 = experiment: Antiproliferative activity against human COLO205 cells assessed as cell growth at 10 uM; type: functional; details: read-out: Activity; outline: as §2
NCI-H522 = experiment: Antiproliferative activity against human NCI-H522 cells assessed as cell growth at 10 uM; type: functional; details: read-out: Activity; outline: as §2
TK-10 = experiment: Antiproliferative activity against human TK10 cells assessed as cell growth at 10 uM; type: functional; details: read-out: Activity; outline: as §3
PC-3 = experiment: Antiproliferative activity against human PC3 cells assessed as cell growth at 10 uM; type: functional; details: read-out: Activity; outline: as §2
SK-MEL-2 = experiment: Antiproliferative activity against human SK-MEL-2 cells assessed as cell growth at 10 uM; type: functional; details: read-out: Activity; outline: as §2
UACC-257 = experiment: Antiproliferative activity against human UACC257 cells assessed as cell growth at 10 uM; type: functional; details: read-out: Activity; outline: as §3

Telomerase reverse transcriptase (Homo sapiens), sequence (O14746 whole entry): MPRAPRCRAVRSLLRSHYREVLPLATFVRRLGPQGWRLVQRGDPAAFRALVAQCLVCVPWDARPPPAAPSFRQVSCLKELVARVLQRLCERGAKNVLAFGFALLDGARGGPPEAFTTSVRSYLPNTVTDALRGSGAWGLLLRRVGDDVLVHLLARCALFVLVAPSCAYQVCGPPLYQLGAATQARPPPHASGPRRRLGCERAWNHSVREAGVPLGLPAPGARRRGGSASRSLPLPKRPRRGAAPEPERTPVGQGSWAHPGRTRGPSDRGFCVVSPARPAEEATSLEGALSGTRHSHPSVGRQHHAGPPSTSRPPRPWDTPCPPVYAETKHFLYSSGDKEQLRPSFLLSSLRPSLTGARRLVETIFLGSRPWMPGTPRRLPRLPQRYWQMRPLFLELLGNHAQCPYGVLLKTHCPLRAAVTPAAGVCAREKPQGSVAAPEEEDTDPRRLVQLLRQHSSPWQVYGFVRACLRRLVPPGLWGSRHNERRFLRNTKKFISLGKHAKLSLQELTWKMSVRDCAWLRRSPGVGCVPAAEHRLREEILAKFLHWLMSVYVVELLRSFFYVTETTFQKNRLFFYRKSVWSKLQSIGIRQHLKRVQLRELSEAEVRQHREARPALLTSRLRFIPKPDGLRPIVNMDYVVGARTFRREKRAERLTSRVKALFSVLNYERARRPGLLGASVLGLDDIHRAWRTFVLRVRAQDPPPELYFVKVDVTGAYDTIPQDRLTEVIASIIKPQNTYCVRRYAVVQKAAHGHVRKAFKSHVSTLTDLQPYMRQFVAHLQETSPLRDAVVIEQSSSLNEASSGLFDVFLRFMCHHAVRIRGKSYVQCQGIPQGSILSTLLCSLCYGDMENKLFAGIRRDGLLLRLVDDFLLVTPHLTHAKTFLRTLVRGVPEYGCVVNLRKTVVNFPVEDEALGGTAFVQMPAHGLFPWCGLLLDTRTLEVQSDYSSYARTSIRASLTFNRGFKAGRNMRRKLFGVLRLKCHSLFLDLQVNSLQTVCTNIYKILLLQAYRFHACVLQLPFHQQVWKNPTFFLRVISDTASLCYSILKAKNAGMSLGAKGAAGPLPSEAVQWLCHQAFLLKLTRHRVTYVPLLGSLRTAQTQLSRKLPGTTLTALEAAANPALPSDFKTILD

For O=C1c2ccccc2C(=O)c2c1ccc1nc(-c3ccccc3)[nH]c21, the viability at 10 µM [1] was 72%, the growth at 10 µM (HCT-116) was 82.4% and the growth at 10 µM (DU-145) was 84.3%. The growth at 10 µM [2] was 30.4%, the growth at 10 µM (SF-295) was 73.6% and the growth at 10 µM (ACHN) was 71.9%. It also gave a growth at 10 µM (OVCAR-5) of 109%, a growth at 10 µM (MCF7) of 51.8% and a growth at 10 µM (UACC-62) of 70.4%. For the same molecule, the residual activity [3] was 78%, the growth at 10 µM (U-251) was 97.1% and the growth at 10 µM [4] was 61.1%. For the same molecule, the growth at 10 µM (EKVX) was 77.1%, the growth at 10 µM (UO-31) was 57.6% and the growth at 10 µM (MDA-MB-231) was 81.4%. For the same molecule, the growth at 10 µM (A549) was 79%, the growth at 10 µM (SNB-75) was 75.1% and the growth at 10 µM (OVCAR-3) was 69.2%. It also gave a growth at 10 µM (SF-268) of 91.9%, a growth at 10 µM (NCI/ADR-RES) of 90.2% and a growth at 10 µM (CCRF-CEM) of 86.3%. It also gave a growth at 10 µM (SK-OV-3) of 115%, a growth at 10 µM (SK-MEL-28) of 60.4% and a growth at 10 µM (NCI-H460) of 86.2%. For the same molecule, the growth at 10 µM (NCI-H23) was 91.7%, the growth at 10 µM (KM12) was 75.5% and the growth at 10 µM (CAKI-1) was 51.9%. It also gave a growth at 10 µM (MOLT-4) of 88.3%, a growth at 10 µM (OVCAR-8) of 91% and a growth at 10 µM (M14) of 101%. For the same molecule, the growth at 10 µM (HT-29) was 83.2%, the residual activity [5] was 81% and the inhibition [6] was “inactive”. For the same molecule, the growth at 10 µM (NCI-H322M) was 77.4%, the growth at 10 µM (HCC 2998) was 105% and the viability at 100 µM [7] was 34%. For the same molecule, the growth at 10 µM (786-0) was 111%, the growth at 10 µM (SK-MEL-5) was 65.2% and the growth at 10 µM (T47D) was 65.1%. It also gave a growth at 10 µM (OVCAR-4) of 73.4%, a growth at 10 µM (COLO 205) of 92% and a growth at 10 µM (NCI-H522) of 80.4%. For the same molecule, the growth at 10 µM (TK-10) was 82%, the growth at 10 µM (PC-3) was 52.5% and the growth at 10 µM (SK-MEL-2) was 62.6%.

Molecule O=C1c2ccccc2C(=O)c2c1ccc1nccnc21 has a viability at 10 µM [1] of 13%, a growth at 10 µM (HCT-116) of 53.3% and a growth at 10 µM (DU-145) of 93.3%. For the same molecule, the growth at 10 µM [2] was 76.8%, the growth at 10 µM (SF-295) was 80.8% and the growth at 10 µM (ACHN) was 46.5%. It also gave a growth at 10 µM (OVCAR-5) of 107%, a growth at 10 µM (MCF7) of 39.7% and a growth at 10 µM (UACC-62) of 90.5%. For the same molecule, the residual activity [3] was 26%, the growth at 10 µM (U-251) was 63.5% and the growth at 10 µM (EKVX) was 82.6%. It also gave a growth at 10 µM (UO-31) of 51.5%, a growth at 10 µM (MDA-MB-231) of 81.4% and a growth at 10 µM (A549) of 47.1%. For the same molecule, the growth at 10 µM (SNB-75) was 105%, the growth at 10 µM (OVCAR-3) was 71.7% and the growth at 10 µM (SF-268) was 68%. It also gave a growth at 10 µM (NCI/ADR-RES) of 68%, a growth at 10 µM (SK-OV-3) of 78.2% and a growth at 10 µM (SK-MEL-28) of 97.5%. For the same molecule, the growth at 10 µM (NCI-H460) was 31.7%, the growth at 10 µM (NCI-H23) was 65.1% and the growth at 10 µM (KM12) was 61%. The growth at 10 µM (CAKI-1) was 87.9%, the growth at 10 µM (MOLT-4) was 22.9% and the growth at 10 µM (OVCAR-8) was 47.5%. It also gave a growth at 10 µM (M14) of 59.8%, a growth at 10 µM (HT-29) of 81.9% and a residual activity [5] of 105%. For the same molecule, the inhibition [6] was “inactive”, the growth at 10 µM (NCI-H322M) was 96.3% and the growth at 10 µM (HCC 2998) was -7.15%. The growth at 10 µM (UACC-257) was 91.1%, the viability at 100 µM [7] was 6% and the growth at 10 µM (786-0) was 28.4%. For the same molecule, the growth at 10 µM (SK-MEL-5) was 66.6%, the growth at 10 µM (T47D) was 85.2% and the growth at 10 µM (OVCAR-4) was 94.2%. The growth at 10 µM (COLO 205) was 71.6%, the growth at 10 µM (NCI-H522) was 24.1% and the growth at 10 µM (TK-10) was 127%. For the same molecule, the growth at 10 µM (SK-MEL-2) was 6.66%.
